We go through five molecules from PMC11191573 (ACS Omega, 2024).

pIC50: −log10 of the molar value.

For data set [1], the target named is T1, Aβ1–42 (Homo sapiens, UniProt P05067). Description: Transmission electron microscopy of Aβ1–42 fibrils after ThT assay. Type of data set: biochemical. The conditions noted are these: 100 μM constituent, 50 μM Aβ1–42, 3 h incubation. An outline of the steps: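 After the 3 h, 37 °C ThT assay (50 μM Aβ1−42, 100 μM constituent), 10 μL was spotted on a copper grid. It was stained with 2% aqueous uranyl acetate, blotted, air-dried and imaged by TEM at 120 kV.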

Data set [2] concerns IL 1B mRNA in THP-1 cells. Description: RT-qPCR of IL 1B in Aβ1–42-stimulated THP-1 cells. The conditions noted are these: 10 μM Aβ1–42, 24 h; ARA 0.1 μM, LPC 10 μM, LTN 0.1 μM, POA 10 μM, ZX 1 μM. The data set is classed as cell-based, human. In general terms: Quantitative PCR measures a nucleic acid by following its amplification.
A further data set has as its system TNF mRNA in THP-1 cells. The data set is described as follows: RT-qPCR of TNF in Aβ1–42-stimulated THP-1 cells. Type of data set: cell-based, human. Conditions: 10 μM Aβ1–42, 24 h; ARA 0.1 μM, LPC 10 μM, LTN 0.1 μM, POA 10 μM, ZX 1 μM.
The next data set concerns the target Aβ1–42 fibrils (Homo sapiens, UniProt P05067). The data set is described as follows: Aβ fibril destabilization assay. The conditions noted are these: 100 μM constituent, 50 μM Aβ1–42 fibrils, 37 °C, 5 h. The data set is classed as biochemical. An outline of the steps:
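Aβ1−42 was pre-aggregated at 37 °C for 2 days, and fibril formation was confirmed by 1 h of stable ThT RFU. Constituent was then added (100 μM final; 50 μM Aβ1−42) and ThT fluorescence (Ex/Em 440/484 nm) was read for 5 h at 37 °C as in the aggregation assay. AUC was calculated. Mean ± SD, n = 3; Dunnett's test.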

The subject of another data set is THP-1 cells. Description: MTT assay. Type of data set: cell-based, human. The conditions noted are these: 0, 0.1, 1 or 10 μM tested, 24 h. An outline of the steps:
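THP-1 cells were plated at 5 × 10^4 cells/well and cultured 24 h at 37 °C. Medium containing 0, 0.1, 1 or 10 μM constituent was added for a further 24 h. Viability was measured with an MTT kit per the manufacturer's protocol and used to set nontoxic working concentrations.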
In general terms: Formazan colour is commonly taken as a measure of viable cells.

For the next data set, the system named is Aβ. The conditions noted are these: previously shown; cited from earlier work.
For data set [3], the target named is T1, Aβ1–42. The data set is described as follows: PICUP oligomerization assay. The conditions noted are these: 50 μM constituent (final), 25 μM Aβ. Type of data set: biochemical.
Data set [4] deals with T1, Aβ1–42. The data set is described as follows: FTIR spectroscopy of Aβ1–42 secondary structure. Type of data set: biochemical. The conditions noted are these: after ThT assay, mixed with Aβ1–42. An outline of the steps: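 Samples came from completed ThT assays (50 μM Aβ1−42 ± 100 μM constituent, 37 °C, 3 h). 15 μL was dried on a diamond ATR prism at 25 °C, repeated twice. ATR-FTIR spectra were taken over 1500–1700 cm−1 with 100 s integration. The area under the parallel β-sheet absorbance band was integrated. Mean ± SD, n = 3; Dunnett's test.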

Data set [5] addresses T1, Aβ1–42. The data set is described as follows: ThT assay of Aβ1–42 aggregation. Type of data set: biochemical. Conditions: for Time course of RFU (curve shape) at lower concentrations: 25 and 50 μM constituent, data not shown; for Concentration dependence of activity in ThT assay: 25, 50, 100 μM. An outline of the steps:
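Aβ1−42 was dissolved in 2 mM NaOH, lyophilized, then taken up in 20 mM phosphate buffer pH 7.4. Final concentrations were 50 μM Aβ1−42, 200 μM ThT and 100 μM constituent (25 and 50 μM for concentration dependence). Fluorescence (Ex 440/Em 484 nm) was read every 5 min for 3 h at 37 °C and blank-subtracted. Phenol red was the positive control and Aβ alone the negative. IC50 came from sigmoidal fitting. Mean ± SD, n = 3.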

Data set [6] addresses T1, Aβ1–42. Conditions: previous paper; cited from earlier work.
For data set [7] the following is noted: monkeys, after feeding; cited from earlier work.
The subject of data set [8] is TNF protein in THP-1 cell culture media. The data set is described as follows: ELISA of TNF in supernatant of Aβ1–42-stimulated THP-1 cells. Type of data set: cell-based, human. The conditions noted are these: 10 μM Aβ1–42, 24 h; LTN 0.1 μM. An outline of the steps: (§1)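 THP-1 cells were seeded at 5 × 10^5 cells/mL and differentiated to adherent macrophage-like cells (24 h). They were rested 24 h at 37 °C in RPMI-1640/10% FBS/1% P/S, then stimulated with 10 μM Aβ1−42 ± constituent for 24 h. Supernatant was assayed with human IL-1β or TNF-α sandwich ELISA kits, reading A450 and converting to pg/mL. Mean ± SE, n = 3; Tukey's test.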
(An ELISA detects its analyte on a solid surface through an enzyme-linked reagent.)

A further data set relates to Caco-2 cells. The conditions noted are these: in vitro; cited from earlier work.
In data set [9] the test system is IL 1B protein in THP-1 cell culture media. Description: ELISA of IL 1B in supernatant of Aβ1–42-stimulated THP-1 cells. The data set is classed as cell-based, human. The conditions noted are these: 10 μM Aβ1–42, 24 h; LTN 0.1 μM. An outline of the steps:
as §1

Sequence of Aβ1–42 fibrils (P05067 672-713): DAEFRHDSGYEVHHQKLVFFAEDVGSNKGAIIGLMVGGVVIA
T1 sequence (P05067 672-713): as above

With `CC1=C(/C=C/C(C)=C/C=C/C(C)=C/C=C/C=C(C)/C=C/C=C(C)/C=C/C2=C(C)C[C@@H](O)CC2(C)C)C(C)(C)C[C@H](O)C1` [ZX, zeaxanthin], the “Inhibition of Aβ1–42 aggregation observed by TEM” value (“Inhibition … by TEM” below) on Aβ1–42 [1] is “inhibited Aβ1–42 aggregation”. In addition, the “IL 1B mRNA induced by Aβ1–42” value in data set [2] was “not suppressed”. For the same molecule, the “TNF mRNA induced by Aβ1–42” value in the data set with TNF mRNA in THP-1 cells is “not suppressed”. Besides, the “RFU of ThT during incubation with preformed Aβ1–42 fibrils” value (“RFU of ThT during incubation” for short) on Aβ1–42 fibrils is on record as “remained unchanged”. In the data set on THP-1 cells, the “Optimal (nontoxic) concentration determined by MTT assay” value (shortened to “Optimal (nontoxic) concentration”) was determined as 1 µM. Besides, in the data set with Aβ, the “Inhibition of Aβ aggregation” value was “inhibit Aβ aggregation”. Besides, the “Inhibition of Aβ1–42 oligomerization (PICUP)” value (“Inhibition … (PICUP)” below) on Aβ1–42 [3] is reported as “inhibited oligomerization”. Besides, the “AUC of absorbances in the range of 1615–1645 cm^–1 (parallel β-sheet)” value (shortened to “AUC of absorbances”) at Aβ1–42 [4] is given as “decrease”.

As usually defined, the pIC50 is the negative decadic logarithm of the IC50, by convention in mol/L. Turning to `CCCCC/C=C\C/C=C\C/C=C\C/C=C\CCCC(=O)O` [ARA, arachidonic acid], the “Inhibition … by TEM” value at Aβ1–42 [1] is “inhibited Aβ1–42 aggregation”. In addition, on Aβ1–42 [5], the pIC50 is 4.43 and the “Time course of RFU (curve shape) at lower concentrations” value (from here on “Time course … at lower concentrations”) is given as “did not improve”. Also, the “RFU at start of ThT assay” value at Aβ1–42 [5] (100 μM ARA, 50 μM Aβ1–42) is reported as “approximately 25 RFU”. Also, the “IL 1B mRNA induced by Aβ1–42” value in [2] is reported as “not suppressed”. Besides, the “TNF mRNA induced by Aβ1–42” value with TNF mRNA in THP-1 cells is recorded as “not suppressed”. Besides, at Aβ1–42 fibrils, the “RFU of ThT during incubation” value is listed as “remained unchanged”. In the data set on THP-1 cells, the “Optimal (nontoxic) concentration” value stood at 0.1 µM. The “Inhibition … (PICUP)” value at Aβ1–42 [3] was “did not inhibit oligomerization”. In addition, at Aβ1–42 [4], the “AUC of absorbances” value is listed as “decrease”.

As to L-α-lysophosphatidylcholine [LPC], the “Inhibition … by TEM” value at Aβ1–42 [1] is “inhibited Aβ1–42 aggregation”. Moreover, the “Time course … at lower concentrations” value on Aβ1–42 [5] was “did not improve”. Moreover, the “IL 1B mRNA induced by Aβ1–42” value in data set [2] is “not suppressed”. In addition, the “TNF mRNA induced by Aβ1–42” value in the data set on TNF mRNA in THP-1 cells is “not suppressed”. In addition, the “RFU of ThT during incubation” value on Aβ1–42 fibrils was “remained unchanged”. The “Effect on Aβ1–42 aggregation” value at Aβ1–42 [6] is “facilitates Aβ1–42 aggregation”. Further, in the data set on THP-1 cells, the “Optimal (nontoxic) concentration” value amounted to 10 µM. At Aβ1–42 [4], the “AUC of absorbances” value was “particular decrease”.

Consider `CCCCCC/C=C\CCCCCCCC(=O)O` [POA, palmitoleic acid], for which, at Aβ1–42 [1], the “Inhibition … by TEM” value is on record as “inhibited Aβ1–42 aggregation” and the “Morphology of Aβ fibrils by TEM” value is given as “amorphous”. Further, the “Concentration dependence of activity in ThT assay” value at Aβ1–42 [5] is on record as “no concentration dependence”. Moreover, in data set [2], the “IL 1B mRNA induced by Aβ1–42” value was “not suppressed”. Moreover, the “TNF mRNA induced by Aβ1–42” value with TNF mRNA in THP-1 cells is reported as “not suppressed”. The “RFU of ThT during incubation” value on Aβ1–42 fibrils is listed as “decreased”. Also, in the data set on THP-1 cells, the “Optimal (nontoxic) concentration” value was 10 µM. In addition, the “Inhibition … (PICUP)” value at Aβ1–42 [3] is on record as “inhibited oligomerization”.

In the case of `CC1=C[C@H](O)CC(C)(C)[C@H]1/C=C/C(C)=C/C=C/C(C)=C/C=C/C=C(C)/C=C/C=C(C)/C=C/C1=C(C)C[C@@H](O)CC1(C)C` [LTN, lutein], the “Inhibition … by TEM” value at Aβ1–42 [1] was “inhibited the Aβ1–42 aggregation the most”. Further, on Aβ1–42 [5], the negative logarithm of the IC50 (pIC50) was 4.13, the “Concentration dependence of activity in ThT assay” value is reported as “concentration-dependent” and the “Time course … at lower concentrations” value was “sigmoidal curve”. In data set [2], the “IL 1B mRNA induced by Aβ1–42” value was “suppressed”. The “TNF mRNA induced by Aβ1–42” value in the data set with TNF mRNA in THP-1 cells is “suppressed”. Moreover, the “RFU of ThT during incubation” value at Aβ1–42 fibrils is on record as “remained unchanged”. The “Concentration of LTN in the brains” value in [7] was “increases”. Moreover, the “Optimal (nontoxic) concentration” value in the data set on THP-1 cells came out at 0.1 µM. Also, the “Protein concentration of TNF in the supernatant” value in data set [8] is “no difference was observed”. Besides, in the data set on Aβ, the “Inhibition of Aβ aggregation” value is on record as “inhibit Aβ aggregation”. Also, the “Intestinal absorption of LTN in the presence of LPC” value in the data set with Caco-2 cells is on record as “increases”. Also, the “Inhibition … (PICUP)” value at Aβ1–42 [3] is “did not inhibit oligomerization”. The “AUC of absorbances” value on Aβ1–42 [4] is recorded as “particular decrease”. Moreover, the “Protein concentration of IL 1B in the supernatant” value in [9] is listed as “suppressed”.
